Laboratory results published in ChEMBL document CHEMBL1155292, “Synthesis, analgesic and anti-inflammatory activities evaluation of some bi-, tri- and tetracyclic condensed pyrimidines” (Eur J Med Chem, 2009).

What was measured:
[1] = test system: Rattus norvegicus; test: Gastrointestinal toxicity in albino rat assessed as ulcerogenic index at 0.029 mmol/kg, po after 5 hrs; assay type: organism-based; details: in vivo
Procedure, shortened: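 Adult albino rats of either sex (120–150 g), 6 per group, got the test compounds orally by stomach tube as a suspension in saline with a few drops of tween 80. They were the same rats used in the carrageenan paw-edema test. Stomachs were then opened along the great curvature and examined for lesions or bleeding. Ulceration was recorded as the number of rats with ulcers out of 6.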

[2] = test system: Rattus norvegicus; test: Antiinflammatory activity in albino rat assessed as inhibition of carrageenan-induced paw edema at 0.029 mmol/kg, po after 4 hrs relative to control; assay type: functional
Procedure, shortened: (§1)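 Adult albino rats of either sex, 120–150 g, six per group. Compounds at 0.029 mmol/kg suspended in saline with a few drops of Tween 80 and given by oral stomach tube. After 1 h, 0.1 ml of freshly prepared 1% carrageenan in saline injected subplantar into the right hind paw. Paw thickness measured at 1–4 h; % edema inhibition versus control; mean ± SEM; ANOVA.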

[3] = test system: Rattus norvegicus; test: Antiinflammatory activity in albino rat assessed as inhibition of carrageenan-induced paw edema at 0.029 mmol/kg, po after 1 hr relative to control; assay type: functional; procedure, shortened: as §1
[4] = test system: Rattus norvegicus; test: Antiinflammatory activity in albino rat assessed as inhibition of carrageenan-induced paw edema at 0.029 mmol/kg, po after 4 hrs relative to indomethacin; assay type: functional
Procedure, shortened: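 Rat carrageenan paw edema: oral 0.029 mmol/kg in saline/Tween 80, 1 h before subplantar 0.1 ml 1% carrageenan into the right hind paw; six rats per group. Potency is % inhibition of the test compound divided by % inhibition of indomethacin at 4 h.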

[5] = test system: Rattus norvegicus; test: Antiinflammatory activity in albino rat assessed as inhibition of carrageenan-induced paw edema at 0.029 mmol/kg, po after 3 hrs relative to control; assay type: functional; procedure, shortened: as §1
[6] = test system: Rattus norvegicus; test: Antiinflammatory activity in albino rat assessed as inhibition of carrageenan-induced paw edema at 0.029 mmol/kg, po after 2 hrs relative to control; assay type: functional; procedure, shortened: as §1
[7] = test system: Mus musculus; test: Analgesic activity in albino mouse assessed as decrease in acetic acid-induced writhing at 8.45 mg/kg, po administered 1 hr prior to acetic acid challenge relative to control; assay type: functional
Procedure, shortened: (§2)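 Albino mice of either sex, 18–22 g, six per group. Test agents suspended in saline with a few drops of Tween 80 and given by oral stomach tube; controls handled identically without drug. After 1 h, 0.3 ml of 1% acetic acid ip. Writhing contractions counted for 30 min, starting 5 min after injection. % protection versus control mean; mean ± SEM; one-way ANOVA with post hoc test.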

[8] = test system: Mus musculus; test: Analgesic activity in albino mouse assessed as decrease in acetic acid-induced writhing at 10.45 mg/kg, po administered 1 hr prior to acetic acid challenge relative to control; assay type: functional; procedure, shortened: as §2
[9] = test system: Mus musculus; test: Analgesic activity in albino mouse assessed as decrease in acetic acid-induced writhing at 8.94 mg/kg, po administered 1 hr prior to acetic acid challenge relative to control; assay type: functional; procedure, shortened: as §2
[10] = test system: Mus musculus; test: Analgesic activity in albino mouse assessed as decrease in acetic acid-induced writhing at 7.63 mg/kg, po administered 1 hr prior to acetic acid challenge relative to control; assay type: functional; procedure, shortened: as §2
[11] = test system: Mus musculus; test: Analgesic activity in albino mouse assessed as decrease in acetic acid-induced writhing at 8.59 mg/kg, po administered 1 hr prior to acetic acid challenge relative to control; assay type: functional; procedure, shortened: as §2
[12] = test system: Mus musculus; test: Analgesic activity in albino mouse assessed as decrease in acetic acid-induced writhing at 0.4 mg/kg, po administered 1 hr prior to acetic acid challenge; assay type: functional; procedure, shortened: as §2
[13] = test system: Mus musculus; test: Analgesic activity in albino mouse assessed as decrease in acetic acid-induced writhing at 1 mg/kg, po administered 1 hr prior to acetic acid challenge; assay type: functional; procedure, shortened: as §2
[14] = test system: Mus musculus; test: Analgesic activity in albino mouse assessed as decrease in acetic acid-induced writhing at 2 mg/kg, po administered 1 hr prior to acetic acid challenge; assay type: functional; procedure, shortened: as §2
[15] = test system: Mus musculus; test: Analgesic activity in albino mouse assessed as decrease in acetic acid-induced writhing at 8.68 mg/kg, po administered 1 hr prior to acetic acid challenge relative to control; assay type: functional; procedure, shortened: as §2
[16] = test system: Mus musculus; test: Analgesic activity in albino mouse assessed as decrease in acetic acid-induced writhing at 8 mg/kg, po administered 1 hr prior to acetic acid challenge; assay type: functional; procedure, shortened: as §2
[17] = test system: Mus musculus; test: Analgesic activity in po dosed albino mouse assessed as decrease in acetic acid-induced writhing administered 1 hr prior to acetic acid challenge; assay type: functional, organism-based; procedure, shortened: as §2
[18] = test system: Mus musculus; test: Analgesic activity in albino mouse assessed as decrease in acetic acid-induced writhing at 0.8 mg/kg, po administered 1 hr prior to acetic acid challenge; assay type: functional; procedure, shortened: as §2
[19] = test system: Mus musculus; test: Analgesic activity in albino mouse assessed as decrease in acetic acid-induced writhing at 4 mg/kg, po administered 1 hr prior to acetic acid challenge; assay type: functional; procedure, shortened: as §2
[20] = test system: Mus musculus; test: Analgesic activity in albino mouse assessed as decrease in acetic acid-induced writhing at 11.75 mg/kg, po administered 1 hr prior to acetic acid challenge relative to control; assay type: functional; procedure, shortened: as §2
[21] = test system: Mus musculus; test: Analgesic activity in albino mouse assessed as decrease in acetic acid-induced writhing at 11.49 mg/kg, po administered 1 hr prior to acetic acid challenge relative to control; assay type: functional; procedure, shortened: as §2
[22] = test system: Mus musculus; test: Analgesic activity in albino mouse assessed as decrease in acetic acid-induced writhing at 9 mg/kg, po administered 1 hr prior to acetic acid challenge relative to control; assay type: functional; procedure, shortened: as §2

CCCn1cnc2c(c1=N)C1CCCN1C(=S)N2CC (stereo unspecified)
UI [1]: Non-toxic | inhibition in vivo at 29 µmol/kg [2]: 6.82% | inhibition in vivo at 29 µmol/kg [3]: 13.5% | relative potency at 29 µmol/kg [4]: 0.24 | inhibition in vivo at 29 µmol/kg [5]: 9.37% | inhibition in vivo at 29 µmol/kg [6]: 15.7% | inhibition in vivo at 8.45 mg/kg [7]: 77.2%

O=C1NC(c2ccccc2)NC2=C1C1CCCN1C(=O)N2c1ccccc1 (stereo unspecified)
inhibition in vivo at 29 µmol/kg [2]: 10.6% | inhibition in vivo at 29 µmol/kg [3]: 4.47% | relative potency at 29 µmol/kg [4]: 0.38 | inhibition in vivo at 29 µmol/kg [5]: 11.5% | inhibition in vivo at 29 µmol/kg [6]: 12.4% | inhibition in vivo at 10.45 mg/kg [8]: 77.7%

CCCC/N=c1/c(C#N)c2n(c(=O)n1-c1ccccc1)CCC2
UI [1]: Non-toxic | inhibition in vivo at 29 µmol/kg [2]: 22.4% | inhibition in vivo at 29 µmol/kg [3]: 11.2% | relative potency at 29 µmol/kg [4]: 0.81 | inhibition in vivo at 29 µmol/kg [5]: 19.4% | inhibition in vivo at 29 µmol/kg [6]: 24% | inhibition in vivo at 8.94 mg/kg [9]: 88.7%

CCN1C(=S)N2CCCC2c2c1ncn(C)c2=N (stereo unspecified)
UI [1]: Non-toxic | inhibition in vivo at 29 µmol/kg [2]: 9.93% | inhibition in vivo at 29 µmol/kg [3]: 11.2% | relative potency at 29 µmol/kg [4]: 0.36 | inhibition in vivo at 29 µmol/kg [5]: 11.5% | inhibition in vivo at 29 µmol/kg [6]: 14.1% | inhibition in vivo at 7.63 mg/kg [10]: 97.6%

N#Cc1c2n(c(=O)n(-c3ccccc3)/c1=N\CCO)CCC2
inhibition in vivo at 8.59 mg/kg [11]: 87.8% | UI [1]: Non-toxic | inhibition in vivo at 29 µmol/kg [2]: 27.3% | inhibition in vivo at 29 µmol/kg [3]: 5.6% | relative potency at 29 µmol/kg [4]: 1 | inhibition in vivo at 29 µmol/kg [5]: 25.9% | inhibition in vivo at 29 µmol/kg [6]: 22.3%

N#CC1=C(NCCN)N(c2ccccc2)C(=O)N2CCCC12 (stereo unspecified)
inhibition in vivo at 0.4 mg/kg [12]: 49.4% | inhibition in vivo at 29 µmol/kg [2]: 16.9% | inhibition in vivo at 1 mg/kg [13]: 90.6% | inhibition in vivo at 29 µmol/kg [3]: 15.7% | inhibition in vivo at 2 mg/kg [14]: 94.4% | relative potency at 29 µmol/kg [4]: 0.61 | inhibition in vivo at 29 µmol/kg [5]: 25.9% | inhibition in vivo at 8.68 mg/kg [15]: 96.3% | inhibition in vivo at 29 µmol/kg [6]: 27.3% | inhibition in vivo at 8 mg/kg [16]: 96.4% | IC50 [17]: 0.402 mg/kg | inhibition in vivo at 0.8 mg/kg [18]: 81.3% | inhibition in vivo at 4 mg/kg [19]: 96%

O=C1NC(c2ccc([N+](=O)[O-])cc2)NC2=C1C1CCCN1C(=O)N2c1ccccc1 (stereo unspecified)
inhibition in vivo at 29 µmol/kg [2]: 19.2% | inhibition in vivo at 11.75 mg/kg [20]: 94.6% | inhibition in vivo at 29 µmol/kg [3]: 1.1% | relative potency at 29 µmol/kg [4]: 0.7 | inhibition in vivo at 29 µmol/kg [5]: 14.4% | inhibition in vivo at 29 µmol/kg [6]: 14.1%

N#Cc1c2n(c(=O)n(-c3ccccc3)/c1=N/c1cccc(C(F)(F)F)c1)CCC2
inhibition in vivo at 11.49 mg/kg [21]: 63.8% | inhibition in vivo at 29 µmol/kg [2]: 9.31% | inhibition in vivo at 29 µmol/kg [3]: 8.97% | relative potency at 29 µmol/kg [4]: 0.34 | inhibition in vivo at 29 µmol/kg [5]: 8.63% | inhibition in vivo at 29 µmol/kg [6]: 7.44%

CCO/C=N/C1=C(C#N)C2CCCN2C(=O)N1c1ccccc1 (stereo unspecified)
UI [1]: Non-toxic | inhibition in vivo at 29 µmol/kg [2]: 4.96% | inhibition in vivo at 29 µmol/kg [3]: 22.4% | relative potency at 29 µmol/kg [4]: 0.18 | inhibition in vivo at 29 µmol/kg [5]: 5.78% | inhibition in vivo at 29 µmol/kg [6]: 9.12% | inhibition in vivo at 9 mg/kg [22]: 69.8%
